ChEMBL document CHEMBL3351385, “Synthesis and preliminary mechanistic evaluation of 5-(p-tolyl)-1-(quinolin-2-yl)pyrazole-3-carboxylic acid amides with potent antiproliferative activity on human cancer cell lines” (Eur J Med Chem, 2014)
Active and inactive are the calls of the source. No cut-off for these calls is given here.

How the values were obtained:
[1] = target: Serine/threonine-protein kinase STK11 (Homo sapiens) (UniProt Q15831); experiment: Inhibition of LKB1 (unknown origin) assessed as remaining enzyme activity at 10 uM by radioactive [33P]-ATP filter binding assay
[2] = target: Ephrin type-A receptor 4 (Homo sapiens) (UniProt P54764); experiment: Inhibition of EPHA4 (unknown origin) assessed as remaining enzyme activity at 10 uM by radioactive [33P]-ATP filter binding assay
Outline: (§1)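 A single 10 µM concentration was tested across a 140-kinase panel. Activity was measured by a radioactive 33P-ATP filter-binding assay run at the International Center for Kinase Profiling, University of Dundee.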

[3] = target: Mitogen-activated protein kinase 12 (Homo sapiens) (UniProt P53778); experiment: Inhibition of p38gamma (unknown origin) assessed as remaining enzyme activity at 10 uM by radioactive [33P]-ATP filter binding assay
Outline: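 Single-concentration screen against a 140-kinase panel. Done by the International Center for Kinase Profiling, University of Dundee, with a radioactive 33P-ATP filter-binding read-out.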

[4] = target: Dual specificity mitogen-activated protein kinase kinase 1 (Homo sapiens) (UniProt Q02750); experiment: Inhibition of MKK1 (unknown origin) assessed as remaining enzyme activity at 10 uM by radioactive [33P]-ATP filter binding assay
[5] = target: Tyrosine-protein kinase JAK2 (Homo sapiens) (UniProt O60674); experiment: Inhibition of JAK2 (unknown origin) assessed as remaining enzyme activity at 10 uM by radioactive [33P]-ATP filter binding assay
[6] = target: Mitogen-activated protein kinase kinase kinase kinase 5 (Homo sapiens) (UniProt Q9Y4K4); experiment: Inhibition of MAP4K5 (unknown origin) assessed as remaining enzyme activity at 10 uM by radioactive [33P]-ATP filter binding assay
[7] = target: Serine/threonine-protein kinase 26 (Homo sapiens) (UniProt Q9P289); experiment: Inhibition of MST4 (unknown origin) assessed as remaining enzyme activity at 10 uM by radioactive [33P]-ATP filter binding assay
[8] = target: Mitogen-activated protein kinase 7 (Homo sapiens) (UniProt Q13164); experiment: Inhibition of ERK5 (unknown origin) assessed as remaining enzyme activity at 10 uM by radioactive [33P]-ATP filter binding assay; outline: as §1
[9] = target: Aurora kinase A (Homo sapiens) (UniProt O14965); experiment: Inhibition of Aurora A (unknown origin) assessed as remaining enzyme activity at 10 uM by radioactive [33P]-ATP filter binding assay; outline: as §1
[10] = target: Tyrosine-protein kinase Yes (Homo sapiens) (UniProt P07947); experiment: Inhibition of YES1 (unknown origin) assessed as remaining enzyme activity at 10 uM by radioactive [33P]-ATP filter binding assay
[11] = target: Dual specificity protein kinase CLK2 (Homo sapiens) (UniProt P49760); experiment: Inhibition of CLK2 (unknown origin) assessed as remaining enzyme activity at 10 uM by radioactive [33P]-ATP filter binding assay; outline: as §1
[12] = Induction of cell cycle arrest in human Mahlavu cells assessed as accumulation at S phase at cytotoxic IC50 level after 48 hrs by propidium iodide staining based FACS method; format: functional
[13] = Induction of cell cycle arrest in human HuH7 cells assessed as accumulation at S phase at cytotoxic IC50 level after 48 hrs by propidium iodide staining based FACS method; format: functional, Huh-7
Outline: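 Huh7 cells were seeded at 150,000–300,000 per 100-mm dish and left 24 h. […] Cells were stained with a propidium iodide-containing cell cycle reagent, and subG1, G0/G1, S and G2/M fractions were scored by flow cytometry.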

[14] = target: Mitogen-activated protein kinase kinase kinase 7, TAK1 (Homo sapiens) (UniProt O43318); experiment: Inhibition of TAK1 (unknown origin) assessed as remaining enzyme activity at 10 uM by radioactive [33P]-ATP filter binding assay
[15] = target: Serine/threonine-protein kinase Nek2 (Homo sapiens) (UniProt P51955); experiment: Inhibition of NEK2A (unknown origin) assessed as remaining enzyme activity at 10 uM by radioactive [33P]-ATP filter binding assay
[16] = target: High affinity nerve growth factor receptor (Homo sapiens) (UniProt P04629); experiment: Inhibition of TrkA (unknown origin) assessed as remaining enzyme activity at 10 uM by radioactive [33P]-ATP filter binding assay
[17] = target: Serine/threonine-protein kinase N2 (Homo sapiens) (UniProt Q16513); experiment: Inhibition of PRK2 (unknown origin) assessed as remaining enzyme activity at 10 uM by radioactive [33P]-ATP filter binding assay
[18] = target: Death-associated protein kinase 1 (Homo sapiens) (UniProt P53355); experiment: Inhibition of DAPK1 (unknown origin) assessed as remaining enzyme activity at 10 uM by radioactive [33P]-ATP filter binding assay; outline: as §1
[19] = target: Mitogen-activated protein kinase 10 (Homo sapiens) (UniProt P53779); experiment: Inhibition of JNK3 (unknown origin) assessed as remaining enzyme activity at 10 uM by radioactive [33P]-ATP filter binding assay
[20] = target: Mitogen-activated protein kinase kinase kinase 5 (Homo sapiens) (UniProt Q99683); experiment: Inhibition of ASK1 (unknown origin) assessed as remaining enzyme activity at 10 uM by radioactive [33P]-ATP filter binding assay; outline: as §1
[21] = target: Mitogen-activated protein kinase 11 (Homo sapiens) (UniProt Q15759); experiment: Inhibition of p38beta (unknown origin) assessed as remaining enzyme activity at 10 uM by radioactive [33P]-ATP filter binding assay
[22] = Induction of cell cycle arrest in human Mahlavu cells assessed as accumulation at G2/M phase at cytotoxic IC50 level after 48 hrs by propidium iodide staining based FACS method; format: functional
[23] = target: Glycogen synthase kinase-3 beta (Homo sapiens) (UniProt P49841); experiment: Inhibition of GSK3beta (unknown origin) assessed as remaining enzyme activity at 10 uM by radioactive [33P]-ATP filter binding assay
Huh-7 = experiment: Induction of cell death in human HuH7 cells assessed as DNA fragmentation at cytotoxic IC50 level after 72 hrs by Hoechst 33258 staining based […]; format: functional
Outline: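 Cells were washed in cold PBS, fixed 10 min in cold methanol and stained with Hoechst 33258 at 3 µg/mL for 5 min in the dark. Nuclear condensation and fragmentation were examined by fluorescence microscopy at 40×.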

[24] = target: Tyrosine-protein kinase SYK (Homo sapiens) (UniProt P43405); experiment: Inhibition of SYK (unknown origin) assessed as remaining enzyme activity at 10 uM by radioactive [33P]-ATP filter binding assay
[25] = target: Dual specificity tyrosine-phosphorylation-regulated kinase 2 (Homo sapiens) (UniProt Q92630); experiment: Inhibition of DYRK2 (unknown origin) assessed as remaining enzyme activity at 10 uM by radioactive [33P]-ATP filter binding assay; outline: as §1
[26] = target: Serine/threonine-protein kinase tousled-like 1 (Homo sapiens) (UniProt Q9UKI8); experiment: Inhibition of TLK1 (unknown origin) assessed as remaining enzyme activity at 10 uM by radioactive [33P]-ATP filter binding assay
[27] = target: Testis-specific serine/threonine-protein kinase 1 (Homo sapiens) (UniProt Q9BXA7); experiment: Inhibition of TSSK1 (unknown origin) assessed as remaining enzyme activity at 10 uM by radioactive [33P]-ATP filter binding assay

Chain of Mitogen-activated protein kinase kinase kinase 5 (Homo sapiens) (Q99683 whole entry): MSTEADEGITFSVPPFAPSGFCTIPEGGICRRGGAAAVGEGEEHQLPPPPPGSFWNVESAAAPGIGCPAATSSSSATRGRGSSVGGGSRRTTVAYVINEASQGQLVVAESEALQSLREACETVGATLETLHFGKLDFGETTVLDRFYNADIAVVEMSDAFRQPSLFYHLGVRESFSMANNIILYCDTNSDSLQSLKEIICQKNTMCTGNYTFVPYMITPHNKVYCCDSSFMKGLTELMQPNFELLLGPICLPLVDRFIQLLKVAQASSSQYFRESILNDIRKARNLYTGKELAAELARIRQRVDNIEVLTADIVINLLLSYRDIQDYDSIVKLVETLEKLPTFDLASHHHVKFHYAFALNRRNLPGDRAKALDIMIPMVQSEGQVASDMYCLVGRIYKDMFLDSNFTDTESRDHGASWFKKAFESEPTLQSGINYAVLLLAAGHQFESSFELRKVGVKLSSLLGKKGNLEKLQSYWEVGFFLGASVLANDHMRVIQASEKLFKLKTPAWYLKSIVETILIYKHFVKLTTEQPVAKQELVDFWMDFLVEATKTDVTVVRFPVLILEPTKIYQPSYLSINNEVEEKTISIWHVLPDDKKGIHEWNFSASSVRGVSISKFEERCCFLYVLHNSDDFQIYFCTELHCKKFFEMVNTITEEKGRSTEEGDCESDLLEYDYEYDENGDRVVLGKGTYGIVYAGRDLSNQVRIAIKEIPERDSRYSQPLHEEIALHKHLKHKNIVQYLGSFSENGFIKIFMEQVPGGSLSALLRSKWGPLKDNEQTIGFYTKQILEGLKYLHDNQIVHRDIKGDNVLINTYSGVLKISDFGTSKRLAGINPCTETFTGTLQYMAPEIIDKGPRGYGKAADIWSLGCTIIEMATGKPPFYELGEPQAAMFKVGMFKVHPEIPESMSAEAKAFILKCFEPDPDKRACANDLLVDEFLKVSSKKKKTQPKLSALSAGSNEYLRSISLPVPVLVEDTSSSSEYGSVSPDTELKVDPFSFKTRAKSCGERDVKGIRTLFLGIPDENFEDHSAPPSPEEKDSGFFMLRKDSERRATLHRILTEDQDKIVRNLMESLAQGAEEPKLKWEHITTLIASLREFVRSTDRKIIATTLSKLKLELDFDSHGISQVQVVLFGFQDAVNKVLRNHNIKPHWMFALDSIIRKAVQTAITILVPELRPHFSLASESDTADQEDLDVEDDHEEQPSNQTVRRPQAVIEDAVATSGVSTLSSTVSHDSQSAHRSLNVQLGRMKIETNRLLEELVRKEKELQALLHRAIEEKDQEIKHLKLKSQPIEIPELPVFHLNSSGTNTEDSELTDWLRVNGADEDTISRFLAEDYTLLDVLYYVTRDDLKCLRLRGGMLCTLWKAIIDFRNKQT
Chain of Mitogen-activated protein kinase 12 (Homo sapiens) (P53778 whole entry): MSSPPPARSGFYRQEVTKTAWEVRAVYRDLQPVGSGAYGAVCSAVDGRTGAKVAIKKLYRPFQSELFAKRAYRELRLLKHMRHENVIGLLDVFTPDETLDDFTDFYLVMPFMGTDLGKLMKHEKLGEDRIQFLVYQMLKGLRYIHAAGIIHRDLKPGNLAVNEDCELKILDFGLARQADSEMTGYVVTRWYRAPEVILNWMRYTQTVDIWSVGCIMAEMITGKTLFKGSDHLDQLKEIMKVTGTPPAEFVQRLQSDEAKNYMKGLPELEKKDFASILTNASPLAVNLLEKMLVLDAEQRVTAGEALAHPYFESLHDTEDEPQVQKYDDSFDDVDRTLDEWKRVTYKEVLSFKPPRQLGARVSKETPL
Chain of Tyrosine-protein kinase Yes (Homo sapiens) (P07947 2-543 limits assumed): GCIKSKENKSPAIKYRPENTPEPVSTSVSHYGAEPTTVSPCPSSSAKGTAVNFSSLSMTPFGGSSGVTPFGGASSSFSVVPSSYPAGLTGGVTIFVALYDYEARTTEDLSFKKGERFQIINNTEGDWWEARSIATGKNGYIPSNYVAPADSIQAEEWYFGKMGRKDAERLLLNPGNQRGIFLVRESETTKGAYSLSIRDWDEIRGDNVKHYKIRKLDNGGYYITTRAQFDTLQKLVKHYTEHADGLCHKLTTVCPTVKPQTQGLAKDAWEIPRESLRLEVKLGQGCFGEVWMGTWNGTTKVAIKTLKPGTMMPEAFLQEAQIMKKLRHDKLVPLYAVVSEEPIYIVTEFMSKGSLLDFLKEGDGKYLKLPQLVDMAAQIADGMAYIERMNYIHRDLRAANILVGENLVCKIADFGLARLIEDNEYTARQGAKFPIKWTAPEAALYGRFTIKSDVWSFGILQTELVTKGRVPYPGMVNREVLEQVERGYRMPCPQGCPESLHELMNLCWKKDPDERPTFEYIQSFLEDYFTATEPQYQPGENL
Chain of Mitogen-activated protein kinase 10 (Homo sapiens) (P53779 whole entry): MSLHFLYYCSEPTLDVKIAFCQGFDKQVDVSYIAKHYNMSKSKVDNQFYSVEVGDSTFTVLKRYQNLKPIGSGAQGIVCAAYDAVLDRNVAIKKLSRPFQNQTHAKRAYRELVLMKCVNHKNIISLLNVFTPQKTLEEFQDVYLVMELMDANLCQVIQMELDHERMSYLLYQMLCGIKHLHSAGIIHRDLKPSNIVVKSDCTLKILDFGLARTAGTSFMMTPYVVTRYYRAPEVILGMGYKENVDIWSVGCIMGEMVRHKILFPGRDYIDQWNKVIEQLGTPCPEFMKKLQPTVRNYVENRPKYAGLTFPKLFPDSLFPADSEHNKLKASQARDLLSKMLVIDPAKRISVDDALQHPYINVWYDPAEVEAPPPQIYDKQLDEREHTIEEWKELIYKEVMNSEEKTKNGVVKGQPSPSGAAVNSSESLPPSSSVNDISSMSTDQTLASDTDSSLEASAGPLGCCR
Chain of Serine/threonine-protein kinase Nek2 (Homo sapiens) (P51955 whole entry): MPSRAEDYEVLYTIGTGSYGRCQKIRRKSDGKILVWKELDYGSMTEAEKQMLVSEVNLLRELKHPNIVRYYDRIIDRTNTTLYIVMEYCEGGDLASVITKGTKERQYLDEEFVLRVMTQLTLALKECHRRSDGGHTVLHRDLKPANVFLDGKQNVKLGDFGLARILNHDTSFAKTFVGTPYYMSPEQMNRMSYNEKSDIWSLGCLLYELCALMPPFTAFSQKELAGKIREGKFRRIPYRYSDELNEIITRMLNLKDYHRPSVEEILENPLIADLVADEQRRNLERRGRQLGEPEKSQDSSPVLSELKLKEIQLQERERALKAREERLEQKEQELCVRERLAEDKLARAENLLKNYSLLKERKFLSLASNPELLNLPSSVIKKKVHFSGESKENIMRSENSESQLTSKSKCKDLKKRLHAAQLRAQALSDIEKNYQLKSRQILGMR
Chain of Dual specificity mitogen-activated protein kinase kinase 1 (Homo sapiens) (Q02750 whole entry): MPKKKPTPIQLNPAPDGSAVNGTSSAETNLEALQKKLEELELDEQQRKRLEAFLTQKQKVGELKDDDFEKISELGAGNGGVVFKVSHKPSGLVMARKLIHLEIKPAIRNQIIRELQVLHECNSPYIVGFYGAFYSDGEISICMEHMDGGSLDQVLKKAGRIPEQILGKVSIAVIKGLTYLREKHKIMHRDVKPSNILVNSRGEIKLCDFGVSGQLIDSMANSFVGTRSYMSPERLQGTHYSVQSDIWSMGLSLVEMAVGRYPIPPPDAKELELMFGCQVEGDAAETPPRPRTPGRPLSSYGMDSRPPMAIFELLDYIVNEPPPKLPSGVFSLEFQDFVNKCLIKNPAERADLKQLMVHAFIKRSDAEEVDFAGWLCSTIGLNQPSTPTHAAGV
Chain of Dual specificity tyrosine-phosphorylation-regulated kinase 2 (Homo sapiens) (Q92630 whole entry): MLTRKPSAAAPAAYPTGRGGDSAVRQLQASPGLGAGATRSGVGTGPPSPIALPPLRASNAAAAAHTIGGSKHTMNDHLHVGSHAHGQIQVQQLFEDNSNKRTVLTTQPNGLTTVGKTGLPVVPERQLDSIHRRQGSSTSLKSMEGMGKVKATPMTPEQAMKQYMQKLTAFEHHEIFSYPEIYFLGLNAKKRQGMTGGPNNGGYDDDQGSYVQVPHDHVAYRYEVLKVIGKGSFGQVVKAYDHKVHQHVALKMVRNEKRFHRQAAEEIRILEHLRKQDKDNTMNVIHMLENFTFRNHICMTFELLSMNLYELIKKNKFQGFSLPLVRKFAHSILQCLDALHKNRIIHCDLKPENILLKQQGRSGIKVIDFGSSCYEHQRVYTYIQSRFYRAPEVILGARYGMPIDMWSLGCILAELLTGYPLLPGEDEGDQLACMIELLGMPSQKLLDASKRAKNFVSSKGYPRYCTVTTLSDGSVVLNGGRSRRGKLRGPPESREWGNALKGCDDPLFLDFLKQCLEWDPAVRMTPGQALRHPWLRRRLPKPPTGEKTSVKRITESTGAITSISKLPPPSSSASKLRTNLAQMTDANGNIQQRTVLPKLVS
Chain of Serine/threonine-protein kinase STK11 (Homo sapiens) (Q15831 whole entry): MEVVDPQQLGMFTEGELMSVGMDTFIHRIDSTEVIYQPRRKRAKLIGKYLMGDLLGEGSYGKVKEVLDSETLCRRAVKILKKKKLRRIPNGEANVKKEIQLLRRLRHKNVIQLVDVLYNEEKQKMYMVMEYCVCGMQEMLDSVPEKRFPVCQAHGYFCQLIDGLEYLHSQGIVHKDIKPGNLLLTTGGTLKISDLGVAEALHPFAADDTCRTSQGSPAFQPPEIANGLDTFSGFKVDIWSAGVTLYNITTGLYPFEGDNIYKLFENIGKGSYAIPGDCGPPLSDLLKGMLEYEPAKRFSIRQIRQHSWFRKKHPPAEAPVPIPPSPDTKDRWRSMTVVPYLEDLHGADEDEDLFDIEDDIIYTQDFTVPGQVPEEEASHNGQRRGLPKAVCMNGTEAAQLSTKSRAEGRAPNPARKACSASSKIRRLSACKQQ
Chain of Aurora kinase A (Homo sapiens) (O14965 whole entry): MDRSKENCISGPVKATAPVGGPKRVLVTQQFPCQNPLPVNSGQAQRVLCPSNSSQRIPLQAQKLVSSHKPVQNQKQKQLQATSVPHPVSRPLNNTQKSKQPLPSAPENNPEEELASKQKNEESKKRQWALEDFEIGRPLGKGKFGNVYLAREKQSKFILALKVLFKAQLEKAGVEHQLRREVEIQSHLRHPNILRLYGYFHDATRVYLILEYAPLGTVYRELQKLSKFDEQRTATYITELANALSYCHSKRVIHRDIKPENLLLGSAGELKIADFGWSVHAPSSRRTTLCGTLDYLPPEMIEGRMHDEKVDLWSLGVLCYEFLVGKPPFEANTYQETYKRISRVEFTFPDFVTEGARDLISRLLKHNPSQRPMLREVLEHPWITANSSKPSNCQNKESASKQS

Molecule `Cc1ccc(-c2cc(C(=O)Nc3ccnc(Cl)c3)nn2-c2ccc3ccccc3n2)cc1` has an Activity [1] of 115%, an Activity [2] of 125% and an Activity [3] of 107%. The Activity [4] was 95%, the Activity [5] was 99% and the Activity [6] was 87%. It also gave an Activity [7] of 110%, an Activity [8] of 74% and an Activity [9] of 120%. It also gave an Activity [10] of 108%, an Activity [11] of 83% and an Activity [12] of 11.1%. For the same molecule, the Activity [13] was 10.3%, the Activity [14] was 91% and the Activity [15] was 90%. The Activity [16] was 96%, the Activity [17] was 98% and the Activity [18] was 112%. It also gave an Activity [19] of 95%, an Activity [20] of 97% and an Activity [21] of 107%. The Activity [22] was 19.9%, the Activity [23] was 103% and the Activity (Huh-7) was “Active”. The Activity [24] was 97%, the Activity [25] was 96% and the Activity [26] was 114%. It also gave an Activity [27] of 90%.
